Bioassay records (PubChem BioAssay)
In the library only some 2.1% were active in any assay of this set; here they are far more common.
MRP reversal: compounds reversing MRP-mediated drug resistance; H69AR cells + 2 uM doxorubicin, CellTiter-Glo, 72 h; differential viability (reversal), % at 10 µM; hit rate 0.04% among 85,000; AID 602;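 active means viability drop by adding the cancer drug above about 55%, with treated viability meeting a 40% cutoff, limit read from the data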;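 further: viability without doxorubicin minus viability with 2 µM doxorubicin for each compound; larger differential means the compound sensitizes cells more to doxorubicin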
SDO1 yeast rescue: sdo1-depleted yeast growth rescue | S. cerevisiae sdo1-depleted JHY4D growth rescue, OD600 30 h; active compounds read high; pdr5 snq2 efflux-pump mutant strain | z-score at 10 µM | hit rate 0.21% among 140,000 | AID 817;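 active means z-score above 3 at both the 24 hr and the 30 hr optical density reads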;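 further: z-score against mean and SD of all compound wells on the same plate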
MRP-1 activ: activates MRP-1 | H69AR cells + doxorubicin, viability rescue, CellTiter-Glo | viability increase, % at 10 µM | hit rate 0.61% among 140,000 | AID 799;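 active means viability gain under doxorubicin at or above a set limit, the compound median plus 3 SD, cut at about 4.7% in these data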;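 further: MRP-1 overexpressing cells given doxorubicin 25 µM after compound pretreatment; 18-22 h compound pretreatment then 72 h with doxorubicin before readout; 0% = doxorubicin-only wells and 100% = vehicle-treated cells without doxorubicin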
Phagocytosis inh: blocks phagocytosis by macrophages. AID 1029. J774A.1 macrophage IgG-bead phagocytosis, imaging. inhibition, % at 5 µM. hit rate 0.07% among 110,000;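 active means inhibition above the mean of the plate negative controls plus 5 SD, cut at about 13% in these data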;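 further: phagocytic index as fraction of beads internalized from green versus red external bead signal; plate controls were DMSO negative control for no effect and cytochalasin-D positive control for full effect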
BB579 growth dn: reduces growth of yeast BB579 in restrictive medium; S. cerevisiae BB579 growth, OD615, 48 h; inhibition, % at 10 µM; hit rate 0.51% among 140,000;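 active means inhibition above a set limit, 3 SD over the mean compound inhibition, cut at about 44% in these data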
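Material: Saccharomyces cerevisiae DeaD strain BB579, replicative lifespan model yeast; buffer or medium: CSMM-D restrictive synthetic medium containing dextrose (glucose); compound: 10 µM single dose, DMSO 0.25%; timing: 48 h compound exposure at 30 °C after 4 h preincubation; signal: turbidity as optical density at 615 nm; benchmarks: positive control amphotericin B 10 µg/mL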
Yeast lifespan up: extends the lifespan of yeast; S. cerevisiae growth with nicotinamide, OD615; deaD strain in restrictive glucose medium; inhibition of the nicotinamide effect, % at 10 µM; hit rate 0.68% among 130,000; AID 775;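 active means inhibition above a set limit, placed 3 SD over the median of all compounds, cut at about 26% in these data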;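 further: 0% = nicotinamide-treated wells and 100% = cells grown without nicotinamide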
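assay system = DeaD-strain S. cerevisiae | buffer or medium = restrictive glucose medium | reagent = 1.5 mM nicotinamide | compound = 10 µM single point, 0.25% DMSO | incubation = 48 h compound exposure at 30 °C, humidified | signal = OD615 measurement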
* = called active by the depositor; · = not tested or not shown; [ ] = dose if it differs, or a comment.

SMILES	MRP reversal	SDO1 yeast rescue	MRP-1 activ	Phagocytosis inh	BB579 growth dn	Yeast lifespan up
Cc1ccc(/C=N/Nc2ccnc3cc(Cl)ccc23)c(C)c1	·	-2.2	-6	-3	68*	-6
COc1cc(/C=C2\C(=O)ON=C2c2ccccc2)cc(OC)c1OC	·	-0.18	1	·	48*	17
Cc1ccc2[nH]c3c(c2c1)CCc1cn[nH]c1-3	-30	-3.2	-2	0	92*	-19
CN(C)CCCNC1CS(=O)(=O)CC1O (configuration not stated)	-1	0.46	-1	0	-34	-3
COc1ccccc1C1(CC(=O)N2CCOCC2)CCOC(C(C)C)C1 (configuration not stated)	5	0.07	0	-2	-52	-5
CCC(Sc1nc2ccccc2o1)C(=O)Nc1nnc(C)s1 (configuration not stated)	·	-0.21	6.4*	0	-30	15
Cn1cnnc1SCC(=O)NN(c1ccccc1)c1ccccc1	·	0.52	0	27*[artifact]	-15	2
Oc1c(C(c2cccs2)N2CCC3(CC2)OCCO3)sc2ncnn12 (configuration not stated)	1	0.89	4	-1	-5	-8
COC(=O)C1=C(N)OC2=C(C(=O)CC(C)(C)C2)C1c1cccs1 (configuration not stated)	-9	-0.07	-3	·	-49	35*
CC1(C)N([O-])C2=C(c3ccccc3C2=O)[N+](=O)C1(C)C	-11	-0.13	-1	-1	-58	53*
Cc1ccc(N/N=C(\C#N)C(N)=S)c(C)c1	·	-2	8.2*	-1	95*	-4
CCOC(=O)CCS(=O)(=O)c1nc(-c2ccccc2)cc(C(F)(F)F)n1	0	-0.91	-3	2	-32	67*
CCN1CCCC1CNC(=O)CN1C(=O)COc2ccc(C)cc21 (configuration not stated)	4	0.28	-1	0	3	-5
CCOC(=O)c1ccc(N2CN=C3SCC(=O)N3C2)cc1	-1	-1	5.8*	2	-7	-20
C=CCc1c(C)c(C#N)c2nc3ccccc3n2c1NCCN(C)C	4	-1.9	-5	0	57*	-1
COc1ccc(N2C(=O)CCC(C(=O)O)C2c2ccc(OC)c(OC)c2)cc1 (configuration not stated)	·	0.53	-2	-1	-22	-1
O=C(CCCCl)NC1=NN(c2ccccc2)C(=O)C1	·	0.81	7.3*	·	-27	7
CC(/C=C1\SC(=O)N(CC(=O)Nc2ccc(O)cc2)C1=O)=C\c1ccccc1	·	-0.09	8.7*	·	-46	-1
Cn1nc(OC(=O)Nc2cccc(Cl)c2)cc1C(F)(F)F	-1	-1.1	1	0	-42	-11
CCOC(=O)COc1ccccc1/C=C\[N+](=O)[O-]	·	-0.9	-4	-10	35	44*
CN1CCN(C(=S)Nc2cc([N+](=O)[O-])ccc2Cl)CC1	·	0.64	-2	-9	-21	45*
COc1ccc(C2=C(N)c3ccccc3C2=O)cc1	20	0.67	0	1	10	-14
COc1cc(/C=C2/CCc3ccccc3C2=O)cc(OC)c1OC	·	-1.3	-5	-3	-24	-6
COc1ccc(/C=C2/C(=O)ON=C2c2ccccc2)cc1OC	·	-0.41	-1	·	61*	27*
COc1ccc(-c2cc(C(=O)O)c3ccccc3n2)c(OC)c1	5	-0.47	-1	0	-51	-9
SMILES	MRP reversal	SDO1 yeast rescue	MRP-1 activ	Phagocytosis inh	BB579 growth dn	Yeast lifespan up
Cc1cc(C(=O)Nc2nnc(C3CCCCC3)s2)no1	4	-0.88	-2	-2	-8	-6
CCCNS(=O)(=O)c1ccc(OCC(=O)Nc2ccccc2F)cc1	7	0.75	-1	·	-8	-9
O=C(Nc1scc(-c2cccs2)c1C(=O)O)c1cccs1	11	0.54	3	-1	-10	35*
CC(=O)Nc1nc(C)c(Oc2ccc(Cl)cc2Cl)c(=O)[nH]1	25	0.39	32*	-5	-22	-4
CCCn1c(/N=C/c2c[nH]c3ccccc23)nc2ccccc21	-2	-1.9	-2	·	-28	-24
CCOC(=O)c1[nH]c2cc(OC)c(OC)cc2c1N	0	0.04	8.5*	1	-28	-10
O=C1CC(N2CCC(c3nc4ccccc4o3)CC2)C(=O)N1c1cc(Cl)cc(Cl)c1 (configuration not stated)	5	-0.71	8.2*	1	-30	-5
CC(C)=NNC(=O)CN1C(=O)NC2NC(=O)NC21 (configuration not stated)	·	1.2	2	0	0	4
O=C1C2CC=C(Cl)CC2C(=O)N1CN(Cc1ccco1)CN1C(=O)C2CC=C(Cl)CC2C1=O (configuration not stated)	-12	-0.17	-1	0	-47	-11
Brc1ccc(OCc2nnc3n2CCC3)cc1	·	1.2	7.0*	-6	-47	1
N=c1c2c(-c3ccccc3)c(-c3ccccc3)n(Cc3ccco3)c2ncn1Cc1ccccc1	-30	-2.2	-4	-1	-41	41
COc1cc(/C=N/NC(=O)C23CC4CC(CC(C4)C2)C3)cc(Br)c1O	·	0.2	14*	·	-44	9
Nc1oc2ccc(F)cc2c(=O)c1C=O	·	1.1	-1	-1	-31	27*
CC(=O)c1cc(C#N)c(SCC(=O)O)nc1C	5	0.32	0	0	-49	6
O=C1c2ccccc2C(=O)N1OCc1ccccc1	-7	-0.54	-1	-5	-7	72*
Cc1ccc(S(=O)(=O)NN2C(=O)/C(=C/c3cccn3C)SC2=S)cc1	·	1	-4	-6	-47	30*
Cc1noc(C)c1C(=O)OCC(=O)NCCC1=CCCCC1	-13	-0.31	-1	-3	-23	-10
CC(C)C(c1nnnn1CC1CCCO1)N1CCN(Cc2ccc3c(c2)OCO3)CC1 (configuration not stated)	-7	0.51	-1	-5	-75	0
O=C(CNc1ccc2ccccc2c1)N/N=C/C=C/c1cccc([N+](=O)[O-])c1	·	-0.07	-6	-1	-27	1
CCOC(=O)N1CCC(Nc2c(NCCCN(CC)Cc3ccccc3)c(=O)c2=O)CC1	-10	0.12	0	1	-4	2
CCn1c(O)c(N=NC(=O)C2C(=O)NCC2c2ccccc2)c2ccccc21 (configuration not stated)	·	0.61	-1	-11	-24	-4
